Source: PubChem BioAssay
Active and inactive are the calls of the source.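 Rule for the calls, unless noted: active = GFP response above 150% of the DMSO level; inconclusive = fewer than 70 events counted for a yeast strain; inactive = the rest.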

How the values were obtained:
[1] = hit retest on RPL19A-GFP reporter strain – cell-based, S. cerevisiae, flow cytometry, cherry picks, mother/daughter gates, confirmation (AID 2270;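 active = GFP response below 50% of the DMSO control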); settings: 3 h, at 10 µM, stronger effect = lower value, 100 = same GFP as DMSO wells
[2] = yeast TOR pathway reporter LAP4-GFP change – cell-based, cherry picks, flow cytometry, mother/daughter gates, confirmation (AID 2271;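 active = GFP response above 150% of the DMSO control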;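 note: ratio of sample to DMSO plate mean so 100% equals DMSO level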); settings: S. cerevisiae LAP4-GFP strain, 3 h, at 10 µM, stronger effect = higher value, 100 means same as DMSO control
Summary of the method: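 Measured by: GFP by flow cytometry. Test system: GFP-fusion yeast strain. Input: yeast cells seeded at OD600 of 0.2. Timing: 30 °C, 3 h compound incubation, rotating. Buffer or medium: synthetic complete medium for yeast. Benchmarks: DMSO-only negative wells, rapamycin 400 ng/mL positive wells. Compound: 10 µM single dose.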

[3] = TOR pathway reporter MEP2-GFP, retest of hits – S. cerevisiae, flow cytometry GFP, cherry picks, confirmation (AID 2272;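 active = GFP response above 150% of the DMSO control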;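 note: ratio of well signal to plate DMSO mean so 100% equals DMSO level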); settings: S. cerevisiae MEP2-GFP strain, 3 h, at 10 µM, stronger effect = higher value
[4] = yeast AGP1-GFP fluorescence change, single-dose – cell-based, flow cytometry, S. cerevisiae, cherry picks, confirmation (AID 2273);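 note: median GFP channel fluorescence over the whole cell population gate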; settings: S. cerevisiae AGP1-GFP strain, 3 h, at 10 µM
[5] = TOR pathway CIT2 reporter hit retest – S. cerevisiae, GFP fusion, cherry picks, mother/daughter gates, confirmation (AID 2274); settings: S. cerevisiae CIT2-GFP strain, flow cytometry, 3 h, at 10 µM, stronger effect = higher value
[6] = measured here: daughter cell gate
[7] = measured here: mother cell gate
[8] = measured here: daughter cell gate response
[9] = measured here: mother cell gate response

| SMILES | GFP response vs DMSO [1] | GFP response vs DMSO [1, 6] [%] | GFP response vs DMSO [1, 7] [%] | GFP response relative to DMSO [2] | GFP response relative to DMSO [2, 8] [%] | GFP response relative to DMSO [2, 9] [%] | GFP response vs DMSO [3] | GFP response, % of DMSO [4] | GFP response, % of DMSO [5] | GFP response, % of DMSO [5, 6] [%] | GFP response, % of DMSO [5, 7] [%] |
| --- | --- | --- | --- | --- | --- | --- | --- | --- | --- | --- | --- |
| Cc1cccc(N2C(=O)C(Cl)=C(Nc3c(C)n(C)n(-c4ccccc4)c3=O)C2=O)c1C | 102% (inactive) | 102 | 103 | 103% (inactive) | 104 | 104 | 104% (inactive) | 103% (inactive) | 99.3% (inactive) | 100 | 98 |
| N#C/C(=C\c1c(N2CCCCCC2)nc2ccccn2c1=O)C(=O)NCc1ccco1 | 96% (inactive) | 97.9 | 96.2 | 92.8% (inactive) | 96 | 92.9 | 98.3% (inactive) | 95.6% (inactive) | 96.9% (inactive) | 99.1 | 96.1 |
| Cc1cc(C)c(C(=O)COC(=O)c2ccc([N+](=O)[O-])o2)cc1C | 100% (inactive) | 102 | 98.2 | 102% (inactive) | 102 | 104 | 101% (inactive) | 105% (inactive) | 100% (inactive) | 101 | 97.1 |
| CC(OC(=O)CSc1ccc([N+](=O)[O-])cc1)C(=O)NCc1ccccc1 (stereo not drawn) | 101% (inactive) | 101 | 101 | 99.8% (inactive) | 102 | 100 | 100% (inactive) | 98% (inactive) | 97.8% (inactive) | 96.5 | 96.6 |
| CCc1nnc(N2C(=O)c3cccc4cccc(c34)C2=O)s1 | 94.5% (inactive) | 95 | 93.3 | 94.1% (inactive) | 92.9 | 94.4 | 108% (inactive) | 98.8% (inactive) | 100% (inactive) | 101 | 99.3 |
| CC1CN(c2nc3ccccn3c(=O)c2/C=C(\C#N)C(=O)N2CCOCC2)CC(C)O1 (stereo not drawn) | 98.5% (inactive) | 99.3 | 98.4 | 102% (inactive) | 97.5 | 104 | 101% (inactive) | 95% (inactive) | 100% (inactive) | 99.3 | 102 |
| Oc1c(C(Nc2nc3ccccc3s2)c2ccco2)ccc2cccnc12 (stereo not drawn) | 98.9% (inactive) | 98.7 | 95.9 | 149% (inactive) | 132 | 145 | 112% (inactive) | 97.7% (inactive) | 100% (inactive) | 103 | 94.9 |
| O=c1[nH]n(Cc2ccccc2)c2ccccc12 | 97.6% (inactive) | 97.8 | 97.8 | 103% (inactive) | 102 | 103 | 102% (inactive) | 98.7% (inactive) | 96.4% (inactive) | 96.4 | 94.5 |
| COc1ccc(N2C(=O)C(Cl)=C(NCc3ccccc3)C2=O)cc1 | 96.5% (inactive) | 93 | 95.9 | 111% (inactive) | 111 | 112 | 99.3% (inactive) | 95.9% (inactive) | 91.7% (inactive) | 92.3 | 90.4 |
| O=[N+]([O-])c1cc(O)c2ncccc2c1 | 99.1% (inactive) | 94.2 | 97.5 | 205% (active) | 200 | 204 | 114% (inactive) | 94.3% (inactive) | 122% (inactive) | 112 | 131 |
| Cc1ccc(-c2noc(CCC(=O)Nc3ccccc3C)n2)cc1 | 98% (inactive) | 97 | 96.5 | 111% (inactive) | 104 | 112 | 106% (inactive) | 100% (inactive) | 100% (inactive) | 101 | 98.2 |
| Cc1ccc(CCN2CC(C(=O)NCCCN(C)Cc3ccccc3)CC2=O)cc1 (stereo not drawn) | 99.1% (inactive) | 99.3 | 98 | 101% (inactive) | 104 | 100 | 101% (inactive) | 103% (inactive) | 98.6% (inactive) | 103 | 96 |
| O=C1CC(Sc2ncccn2)C(=O)N1c1ccccc1C(F)(F)F (stereo not drawn) | 100% (inactive) | 100 | 100 | 98.7% (inactive) | 102 | 99.3 | 100% (inactive) | 98.9% (inactive) | 96.5% (inactive) | 96.5 | 97.7 |
| Cc1noc(/C=C/c2cccnc2)c1[N+](=O)[O-] | 105% (inactive) | 104 | 103 | 120% (inactive) | 117 | 124 | 104% (inactive) | 92.4% (inactive) | 92.6% (inactive) | 94.8 | 89.1 |
| CC(C)(C)C1=CC=C(C(C)(C)C)C(=O)C1=O | 102% (inactive) | 102 | 99.7 | 136% (inactive) | 131 | 136 | 104% (inactive) | 98.7% (inactive) | 104% (inactive) | 104 | 96.8 |
| COC(=O)c1ccc(N2C(=O)CC(SCCN)C2=O)cc1 (stereo not drawn) | 98.7% (inactive) | 100 | 98.4 | 98.9% (inactive) | 102 | 100 | 101% (inactive) | 103% (inactive) | 100% (inactive) | 103 | 99.3 |
| Cc1nnc(NC(=O)c2nc(S(=O)(=O)Cc3ccccc3C)ncc2Cl)s1 | 97.1% (inactive) | 96.4 | 94.4 | 98.9% (inactive) | 99 | 97.4 | 99.3% (inactive) | 98.2% (inactive) | 97.2% (inactive) | 97.6 | 96 |

| SMILES | GFP response vs DMSO [1] | GFP response vs DMSO [1, 6] [%] | GFP response vs DMSO [1, 7] [%] | GFP response relative to DMSO [2] | GFP response relative to DMSO [2, 8] [%] | GFP response relative to DMSO [2, 9] [%] | GFP response vs DMSO [3] | GFP response, % of DMSO [4] | GFP response, % of DMSO [5] | GFP response, % of DMSO [5, 6] [%] | GFP response, % of DMSO [5, 7] [%] |
| --- | --- | --- | --- | --- | --- | --- | --- | --- | --- | --- | --- |
| COCc1cc(=O)[nH]c(SCCS(=O)(=O)c2ccc(Cl)cc2Cl)n1 | 110% (inactive) | 115 | 107 | 102% (inactive) | 100 | 105 | 100% (inactive) | 103% (inactive) | 119% (inactive) | 119 | 116 |
| Cc1ccc(/C=C/C(=O)c2ccc([N+](=O)[O-])o2)cc1 | 101% (inactive) | 107 | 91.8 | 89.4% (inactive) | 89.8 | 85.2 | 114% (inactive) | 107% (inactive) | 106% (inactive) | 114 | 89.3 |
| COC(=O)Nc1c(-c2ccccc2)nc2ccc(C)cn12 | 101% (inactive) | 98.7 | 102 | 96.2% (inactive) | 97.2 | 98.3 | 102% (inactive) | 103% (inactive) | 104% (inactive) | 101 | 107 |
| CCn1c(=O)c(C(=O)NCc2ccc(OC)cc2)c(O)c2ccccc21 | 98.5% (inactive) | 99.5 | 98.4 | 97.7% (inactive) | 102 | 97.4 | 106% (inactive) | 100% (inactive) | 101% (inactive) | 101 | 100 |
| O=C(O)c1ccc(/C=N/NC(=O)c2ccc(Br)cc2)cc1 | 102% (inactive) | 100 | 102 | 98.2% (inactive) | 95.9 | 98.4 | 101% (inactive) | 99.8% (inactive) | 94.4% (inactive) | 93.8 | 94.4 |
| CCc1ccc(C(=O)COC(=O)c2n[nH]c3ccccc23)cc1 | 95.8% (inactive) | 97.3 | 94 | 102% (inactive) | 101 | 104 | 101% (inactive) | 101% (inactive) | 101% (inactive) | 97.6 | 102 |
| COc1ccc(C(=O)/C(=C/O)N=Nc2ccc(F)cc2)cc1 | 99.1% (inactive) | 97.8 | 98.6 | 106% (inactive) | 89.3 | 109 | 102% (inactive) | 91.4% (inactive) | 83.5% (inactive) | 85.3 | 80.5 |
| CC(=O)N(C1=C(Cl)C(=O)c2ccccc2C1=O)C1CCCCC1 | 22.6% (active) | 92.8 | 23.1 | 72.2% (inactive) | 113 | 73.7 | 97.8% (inactive) | 34.1% (inactive) | 69.1% (inactive) | 93.2 | 54.7 |
| O=C(O)c1cccc(S(=O)(=O)N2Cc3ccccc3C2)c1 | 96.9% (inactive) | 97.3 | 95.9 | 106% (inactive) | 101 | 108 | 101% (inactive) | 104% (inactive) | 100% (inactive) | 99.3 | 100 |
| COc1ccc(NC(=O)c2ccccc2NC(=O)c2ccccc2)cc1 | 98.4% (inactive) | 98.4 | 99.2 | 91.5% (inactive) | 94.4 | 89.7 | 96.2% (inactive) | 102% (inactive) | 103% (inactive) | 101 | 102 |
| CSc1nc(N2CCN(c3ccccc3Cl)CC2)c2ccccc2n1 | 96.2% (inactive) | 96.7 | 95.2 | 98.9% (inactive) | 101 | 98.4 | 110% (inactive) | 102% (inactive) | 97.2% (inactive) | 97.6 | 97.1 |
| COC(=O)c1ccc(Sc2ccccn2)c([N+](=O)[O-])c1 | 97.8% (inactive) | 101 | 97.7 | 99.5% (inactive) | 101 | 100 | 109% (inactive) | 98% (inactive) | 105% (inactive) | 105 | 104 |
| Cc1cc(NCCCN2CCOCC2)n2nc(C)c(-c3ccccc3)c2n1 | 95.8% (inactive) | 94.7 | 94.4 | 100% (inactive) | 97.5 | 100 | 99.3% (inactive) | 100% (inactive) | 101% (inactive) | 101 | 100 |
| Clc1cnc(N/N=C/c2cccs2)c(Cl)c1 | 105% (inactive) | 100 | 103 | 178% (active) | 158 | 172 | 126% (inactive) | 98.2% (inactive) | 103% (inactive) | 110 | 97.1 |
| O=C(COc1ccc(OCc2ccccc2)cc1)NN=C1CCCC1 | 98% (inactive) | 98.4 | 97.1 | 107% (inactive) | 104 | 109 | 103% (inactive) | 99.5% (inactive) | 100% (inactive) | 101 | 99.3 |
| C#CCSc1nncn1C(=O)/C=C/c1ccccc1 | 99.4% (inactive) | 98.6 | 95 | 145% (inactive) | 142 | 153 | 103% (inactive) | 101% (inactive) | 103% (inactive) | 111 | 93.7 |
